Measured values: ChEMBL document CHEMBL4619820, “Development of Novel AKR1C3 Inhibitors as New Potential Treatment for Castration-Resistant Prostate Cancer” (J Med Chem, 2020)
Substitutions are numbered along the chain they refer to. pIC50: −log10 of the molar value. The source made the active and inactive calls. The rule behind the calls is not given here.

Assays:
[1] = biological target: T1, Aldo-keto reductase family 1 member C3 (Homo sapiens, UniProt P42330); test: Inhibition of recombinant AKR1C3 (unknown origin) assessed as reduction in S-tetralol-induced dehydrogenase activity by measuring NADPH level
T1 sequence (P42330 whole entry): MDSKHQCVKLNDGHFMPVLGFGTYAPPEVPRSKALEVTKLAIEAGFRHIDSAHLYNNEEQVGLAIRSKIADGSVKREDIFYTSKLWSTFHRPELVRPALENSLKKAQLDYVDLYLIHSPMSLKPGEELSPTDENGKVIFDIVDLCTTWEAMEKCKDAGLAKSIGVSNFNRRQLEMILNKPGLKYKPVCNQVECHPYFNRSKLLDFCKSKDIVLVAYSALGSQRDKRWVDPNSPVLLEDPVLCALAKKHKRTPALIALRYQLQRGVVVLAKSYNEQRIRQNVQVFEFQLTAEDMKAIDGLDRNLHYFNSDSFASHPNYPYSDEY

[2] = biological target: T2, Androgen receptor (Homo sapiens) (UniProt P10275); test: Agonistic activity at AR in human 22Rv1 cells assessed as effect on cell number at 1 nM by CCK8 assay; format: cell-based; conditions: CWR22R
T2 sequence (whole entry): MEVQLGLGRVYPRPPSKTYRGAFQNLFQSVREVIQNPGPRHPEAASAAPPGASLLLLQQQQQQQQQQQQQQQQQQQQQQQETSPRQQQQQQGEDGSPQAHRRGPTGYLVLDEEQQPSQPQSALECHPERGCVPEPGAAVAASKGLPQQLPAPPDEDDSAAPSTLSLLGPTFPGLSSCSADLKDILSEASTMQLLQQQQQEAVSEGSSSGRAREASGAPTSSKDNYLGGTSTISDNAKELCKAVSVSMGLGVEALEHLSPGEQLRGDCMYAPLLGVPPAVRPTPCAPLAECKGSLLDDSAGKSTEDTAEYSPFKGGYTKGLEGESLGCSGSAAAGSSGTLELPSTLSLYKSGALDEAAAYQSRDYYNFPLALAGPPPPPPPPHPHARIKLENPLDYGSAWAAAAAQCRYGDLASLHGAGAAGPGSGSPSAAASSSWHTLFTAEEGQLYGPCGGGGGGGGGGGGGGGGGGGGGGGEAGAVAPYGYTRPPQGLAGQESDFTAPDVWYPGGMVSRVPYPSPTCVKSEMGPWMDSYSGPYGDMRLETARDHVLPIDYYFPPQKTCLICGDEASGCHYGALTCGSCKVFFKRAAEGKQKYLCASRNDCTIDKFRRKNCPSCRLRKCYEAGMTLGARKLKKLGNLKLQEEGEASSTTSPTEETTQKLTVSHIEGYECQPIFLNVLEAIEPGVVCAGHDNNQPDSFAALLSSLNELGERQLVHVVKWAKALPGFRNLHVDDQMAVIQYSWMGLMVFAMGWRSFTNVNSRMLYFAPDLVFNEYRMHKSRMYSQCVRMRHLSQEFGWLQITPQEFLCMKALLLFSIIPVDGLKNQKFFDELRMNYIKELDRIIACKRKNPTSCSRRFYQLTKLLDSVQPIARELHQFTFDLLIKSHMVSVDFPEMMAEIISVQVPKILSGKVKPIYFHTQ

[3] = system: CWR22R; test: Inhibition of pregnenolone-induced cell proliferation of human 22Rv1 cells at 10 uM pre-incubated for 2 hrs before pregnenolone stimulation for 72 hrs by alamar blue assay; format: functional, cell-based
In short: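 22Rv1 cells (AKR1C3- and AR-expressing) pretreated 2 h with agents, then cultured 72 h with 20 nM pregnenolone; viable cell number given as percent of pregnenolone-free control.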

[4] = system: CWR22R; test: Inhibition of AR mRNA expression in human 22Rv1 cells at 10 uM pre-incubated for 2 hrs before pregnenolone stimulation for 24 hrs by RT-qPCR analysis; format: functional, cell-based
In short: (§1)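 22Rv1 cells pretreated 2 h with test agents, then stimulated 24 h with 20 nM pregnenolone; AR, TMPRSS2 and PSA mRNA measured by RT-qPCR, given as ratio to pregnenolone-free control.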

[5] = system: CWR22R; test: Inhibition of TMPRSS2 mRNA expression in human 22Rv1 cells at 10 uM pre-incubated for 2 hrs before pregnenolone stimulation for 24 hrs by RT-qPCR analysis; format: functional, cell-based; in short: as §1
[6] = system: CWR22R; test: Inhibition of PSA mRNA expression in human 22Rv1 cells at 10 uM pre-incubated for 2 hrs before pregnenolone stimulation for 24 hrs by RT-qPCR analysis; format: functional, cell-based; in short: as §1
[7] = system: PC-3; test: Inhibition of cell proliferation of human PC3 cells over-expressing AKR1C3 at 1 uM incubated for 72 hrs by alamar blue assay; format: functional, cell-based
[8] = species: Homo sapiens; test: Ratio of IC50 for inhibition of recombinant AKR1C1 (unknown origin) inhibition of recombinant AKR1C3 (unknown origin)
[9] = species: Homo sapiens; test: Ratio of IC50 for inhibition of recombinant AKR1C4 (unknown origin) inhibition of recombinant AKR1C3 (unknown origin)
[10] = biological target: T3, Aldo-keto reductase family 1 member C4 (Homo sapiens, UniProt P17516); test: Inhibition of recombinant AKR1C4 (unknown origin) assessed as reduction in S-tetralol-induced dehydrogenase activity by measuring NADPH level
T3 sequence (P17516 whole entry): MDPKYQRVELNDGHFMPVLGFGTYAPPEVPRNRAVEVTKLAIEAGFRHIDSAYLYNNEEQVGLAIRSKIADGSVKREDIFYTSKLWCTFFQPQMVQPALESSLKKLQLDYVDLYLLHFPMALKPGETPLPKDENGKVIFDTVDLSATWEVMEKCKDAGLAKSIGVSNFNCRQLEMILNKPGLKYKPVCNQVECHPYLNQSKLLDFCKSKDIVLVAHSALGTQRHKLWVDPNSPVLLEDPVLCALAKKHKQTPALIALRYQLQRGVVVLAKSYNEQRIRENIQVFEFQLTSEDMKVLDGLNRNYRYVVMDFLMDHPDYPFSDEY

[11] = species: Homo sapiens; test: Ratio of IC50 for inhibition of CBR1 (unknown origin) inhibition of recombinant AKR1C3 (unknown origin)
[12] = biological target: T4, Carbonyl reductase [NADPH] 1 (Homo sapiens, UniProt P16152); test: Inhibition of CBR1 (unknown origin)
T4 sequence (P16152 whole entry): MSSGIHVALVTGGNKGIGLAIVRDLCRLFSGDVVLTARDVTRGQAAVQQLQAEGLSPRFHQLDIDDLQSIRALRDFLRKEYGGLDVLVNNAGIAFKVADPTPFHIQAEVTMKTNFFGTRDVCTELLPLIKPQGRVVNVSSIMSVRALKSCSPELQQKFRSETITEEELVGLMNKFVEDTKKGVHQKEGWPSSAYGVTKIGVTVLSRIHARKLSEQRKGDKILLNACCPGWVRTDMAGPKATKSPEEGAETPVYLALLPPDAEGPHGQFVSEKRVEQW

[13] = biological target: T5, Aldo-keto reductase family 1 member C2 (Homo sapiens, UniProt P52895); test: Inhibition of recombinant AKR1C2 (unknown origin) assessed as reduction in S-tetralol-induced dehydrogenase activity by measuring NADPH level
T5 sequence (P52895 whole entry): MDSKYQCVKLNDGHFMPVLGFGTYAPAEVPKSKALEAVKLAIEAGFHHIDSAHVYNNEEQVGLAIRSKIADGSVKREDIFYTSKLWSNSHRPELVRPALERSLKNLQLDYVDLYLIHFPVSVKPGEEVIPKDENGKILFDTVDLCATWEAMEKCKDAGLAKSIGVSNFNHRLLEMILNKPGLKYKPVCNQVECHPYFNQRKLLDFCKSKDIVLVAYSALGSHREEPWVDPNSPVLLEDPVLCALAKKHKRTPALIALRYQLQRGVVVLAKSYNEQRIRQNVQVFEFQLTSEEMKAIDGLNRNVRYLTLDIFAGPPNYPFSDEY

[14] = biological target: T6, Aldo-keto reductase family 1 member C1 (Homo sapiens, UniProt Q04828); test: Inhibition of recombinant AKR1C1 (unknown origin) assessed as reduction in S-tetralol-induced dehydrogenase activity by measuring NADPH level
T6 sequence (Q04828 whole entry): T5 sequence (P52895 whole entry) with V38T, H47R, V54L, S87C, M151V, H170R, L172Q

[15] = species: Homo sapiens; test: Ratio of IC50 for inhibition of recombinant AKR1C2 (unknown origin) inhibition of recombinant AKR1C3 (unknown origin)
[16] = system: PC-3; conditions: Homo sapiens, at 10 µM

N=c1oc2c(O)cccc2cc1C(=O)Nc1ccc(Cl)cc1
pIC50 [1]: 7.28 | Activity [2]: inactive

N=c1oc2cc(O)ccc2cc1C(=O)Nc1ccc(F)cc1
pIC50 [1]: < 5.00

N=c1oc2c(O)cccc2cc1C(=O)Nc1ccc(O)cc1
pIC50 [1]: < 5.00 | Activity [2]: inactive

CC(C)C(=O)Nc1ccc([N+](=O)[O-])c(C(F)(F)F)c1
inhibition [3]: Active | inhibition [4]: Active | inhibition [5]: Active | inhibition [6]: Active

N=c1oc2c(O)cccc2cc1C(=O)Nc1cccc(C(F)(F)F)c1
pIC50 [1]: 7.30

CCc1ccc(NC(=O)c2cc3cccc(O)c3oc2=N)cc1
pIC50 [1]: 7.35 | Activity [2]: inactive

N=c1oc2c(O)cccc2cc1C(=O)Nc1ccc(C(F)(F)F)cc1
pIC50 [1]: 7.62

COC[C@H]1OC(=O)c2coc3c2[C@@]1(C)C1=C(C3=O)[C@@H]2CCC(=O)[C@@]2(C)C[C@H]1OC(C)=O
inhibition [7]: Active

N=c1oc2c(O)cccc2cc1C(=O)Nc1ccccc1O
pIC50 [1]: < 5.00 | Activity [2]: inactive

COc1cccc2cc(C(=O)Nc3ccc(F)cc3)c(=N)oc12
pIC50 [1]: < 5.00

N=c1oc2c(O)cccc2cc1C(=O)Nc1cccc(Cl)c1
Ratio IC50 [8]: > 220 | pIC50 [1]: 7.34 | Ratio IC50 [9]: > 220 | pIC50 [10]: < 5.00 | Ratio IC50 [11]: 3 | pIC50 [12]: 6.92 | pIC50 [13]: < 5.00 | pIC50 [14]: < 5.00 | Activity [2]: inactive | Ratio IC50 [15]: > 220

N=c1oc2c(O)cccc2cc1C(=O)Nc1ccccc1Cl
Ratio IC50 [8]: > 180 | pIC50 [1]: 7.25 | Ratio IC50 [9]: > 180 | pIC50 [10]: < 5.00 | Ratio IC50 [11]: 0.6 | pIC50 [12]: 7.47 | pIC50 [13]: < 5.00 | pIC50 [14]: < 5.00 | Activity [2]: inactive | Ratio IC50 [15]: > 180

N=c1oc2c(O)cccc2cc1C(=O)Nc1cc(F)c(F)c(F)c1
pIC50 [1]: 7.33 | Activity [2]: inactive

Cc1ccccc1NC(=O)c1cc2cccc(O)c2oc1=N
pIC50 [1]: 7.28

CC(C)c1ccccc1NC(=O)c1cc2cccc(O)c2oc1=N
pIC50 [1]: 7.52

N=c1oc2c(O)cccc2cc1C(=O)Nc1ccc(F)c(F)c1
pIC50 [1]: 6.66 | Activity [2]: inactive

N=c1oc2c(O)cccc2cc1C(=O)Nc1cccc(O)c1
pIC50 [1]: 7.22 | Activity [2]: inactive

Cc1cccc(NC(=O)c2cc3cccc(O)c3oc2=N)c1
pIC50 [1]: 7.26

N=c1oc2c(O)cccc2cc1C(=O)Nc1ccccc1
pIC50 [1]: 7.44 | Activity [2]: inactive

N=c1oc2cccc(O)c2cc1C(=O)Nc1ccc(F)cc1
pIC50 [1]: 6.43

N=c1oc2c(O)cccc2cc1C(=O)Nc1ccc(C(F)(F)F)cc1C(F)(F)F
pIC50 [1]: 7.24

CC(C)c1cccc(NC(=O)c2cc3cccc(O)c3oc2=N)c1
pIC50 [1]: 7.33

N=c1oc2ccc(O)cc2cc1C(=O)Nc1ccc(F)cc1
pIC50 [1]: < 5.00

N=c1oc2c(O)cccc2cc1C(=O)Nc1ccccc1C(F)(F)F
Ratio IC50 [8]: > 500 | pIC50 [1]: 7.70 | Ratio IC50 [9]: > 500 | pIC50 [10]: < 5.00 | Ratio IC50 [11]: 4 | pIC50 [12]: 7.12 | pIC50 [13]: < 5.00 | pIC50 [14]: < 5.00 | Ratio IC50 [15]: > 500

N=c1oc2c(O)cccc2cc1C(=O)Nc1ccccc1F
pIC50 [1]: 7.19 | Activity [2]: inactive

N#CC(=C(/N)Sc1ccccc1N)/C(C#N)=C(\N)Sc1ccccc1N
inhibition [16]: inactive

CCc1ccccc1NC(=O)c1cc2cccc(O)c2oc1=N
pIC50 [1]: 7.68 | Activity [2]: inactive

N=c1oc2c(O)cccc2cc1C(=O)Nc1cccc(F)c1
Ratio IC50 [8]: > 340 | pIC50 [1]: 7.54 | Ratio IC50 [9]: > 340 | pIC50 [10]: < 5.00 | Ratio IC50 [11]: 13 | pIC50 [12]: 6.43 | pIC50 [13]: < 5.00 | pIC50 [14]: < 5.00 | Activity [2]: inactive | Ratio IC50 [15]: > 340
